From ChEMBL document CHEMBL4311938, “Sirtuin inhibition and anti-cancer activities of ethyl 2-benzimidazole-5-carboxylate derivatives” (Medchemcomm, 2019) come the findings set out here.

The term IC50 denotes the concentration at which inhibition is half-maximal. Usually GI50 stands for the concentration that inhibits growth by half.

Assay [1] addresses T1, NAD-dependent protein deacetylase sirtuin-1 (Homo sapiens, UniProt Q96EB6).
T1 sequence (Q96EB6 whole entry): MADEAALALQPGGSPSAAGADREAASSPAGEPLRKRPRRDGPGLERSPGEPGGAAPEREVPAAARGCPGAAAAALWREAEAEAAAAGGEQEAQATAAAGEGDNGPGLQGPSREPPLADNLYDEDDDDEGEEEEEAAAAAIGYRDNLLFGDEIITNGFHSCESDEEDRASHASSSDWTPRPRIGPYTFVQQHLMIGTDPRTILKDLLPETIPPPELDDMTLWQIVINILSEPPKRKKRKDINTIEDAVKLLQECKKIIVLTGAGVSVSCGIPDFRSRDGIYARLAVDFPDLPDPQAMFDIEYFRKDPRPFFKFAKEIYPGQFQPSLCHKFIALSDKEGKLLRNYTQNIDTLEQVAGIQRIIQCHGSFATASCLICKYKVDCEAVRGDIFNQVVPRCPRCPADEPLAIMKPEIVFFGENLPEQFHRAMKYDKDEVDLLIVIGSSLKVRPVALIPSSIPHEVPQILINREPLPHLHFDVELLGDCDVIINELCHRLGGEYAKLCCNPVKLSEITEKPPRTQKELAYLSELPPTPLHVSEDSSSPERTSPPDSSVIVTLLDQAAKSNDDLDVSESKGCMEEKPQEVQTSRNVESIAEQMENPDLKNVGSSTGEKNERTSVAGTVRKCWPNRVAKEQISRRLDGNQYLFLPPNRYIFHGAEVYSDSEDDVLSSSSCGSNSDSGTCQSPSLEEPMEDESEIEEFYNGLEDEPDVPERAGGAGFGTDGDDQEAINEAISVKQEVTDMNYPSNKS
The experiment in a line: Inhibition of human recombinant SIRT1 using p53 (379 to 382 residues) conjugated to AMC as substrate incubated for 45 mins in presence of NAD+ by fluorescence assay.

Assay [2] concerns the target T2, NAD-dependent protein deacetylase sirtuin-2 (Homo sapiens, UniProt Q8IXJ6).
T2 sequence (Q8IXJ6 whole entry): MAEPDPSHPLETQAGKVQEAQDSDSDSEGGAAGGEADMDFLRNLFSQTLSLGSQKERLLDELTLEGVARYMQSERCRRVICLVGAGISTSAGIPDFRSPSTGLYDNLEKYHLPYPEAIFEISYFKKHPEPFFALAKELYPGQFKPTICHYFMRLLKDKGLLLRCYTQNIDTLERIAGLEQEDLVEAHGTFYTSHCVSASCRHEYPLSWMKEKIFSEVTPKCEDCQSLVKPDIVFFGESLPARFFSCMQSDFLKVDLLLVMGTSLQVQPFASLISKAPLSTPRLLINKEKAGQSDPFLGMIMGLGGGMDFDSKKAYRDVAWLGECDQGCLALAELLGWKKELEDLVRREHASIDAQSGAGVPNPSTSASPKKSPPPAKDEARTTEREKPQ
In words: Inhibition of human recombinant SIRT2 using p53 (317 to 320 residues) conjugated to AMC as substrate incubated for 45 mins in presence of NAD+ by fluorescence assay.

Assay [3] has as its target T3, NAD-dependent protein deacetylase sirtuin-3, mitochondrial (Homo sapiens, UniProt Q9NTG7).
T3 sequence (Q9NTG7 whole entry): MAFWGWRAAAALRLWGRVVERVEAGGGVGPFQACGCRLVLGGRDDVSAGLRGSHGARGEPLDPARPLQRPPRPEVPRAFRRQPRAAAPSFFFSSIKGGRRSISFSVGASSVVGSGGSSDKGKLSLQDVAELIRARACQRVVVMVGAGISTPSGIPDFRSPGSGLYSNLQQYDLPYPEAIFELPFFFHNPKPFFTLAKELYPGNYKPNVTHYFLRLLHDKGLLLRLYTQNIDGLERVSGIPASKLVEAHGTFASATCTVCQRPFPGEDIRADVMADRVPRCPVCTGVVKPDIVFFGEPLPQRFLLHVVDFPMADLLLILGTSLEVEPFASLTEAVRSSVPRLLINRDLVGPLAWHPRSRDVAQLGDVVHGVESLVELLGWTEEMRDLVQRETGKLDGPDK
In words: Inhibition of human recombinant SIRT3 using p53 (317 to 320 residues) conjugated to AMC as substrate incubated for 45 mins in presence of NAD+ by fluorescence assay.

The target of assay [4] is T4, NAD-dependent protein deacetylase sirtuin-2 (Homo sapiens) (UniProt Q8IXJ6).
T4 sequence (whole entry): T2 sequence (Q8IXJ6 whole entry)
In words: Inhibition of SIRT2 in human H103 cells assessed as increase in acetylated alpha tubulin level at 5.83 uM after 72 hrs by Western blot analysis. The class given is cell-based. In outline:
(§1)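 H103 cells were seeded at 5 × 10^5 per well and treated either for 24 h or for 72 h. Lysates were run on SDS-PAGE and blotted to PVDF. Blocking in 5% skimmed milk with primary antibody was done overnight at 4 °C. HRP secondaries were anti-mouse 1:5000 and anti-rabbit 1:1000, 1 h at room temperature, with ECL detection. Acetylated protein was normalized to actin, then to total protein, then to untreated cells. Two independent experiments were run.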
In general terms: A western blot detects proteins with antibodies after separation by electrophoresis.

Assay [5] concerns the target T5, NAD-dependent protein deacetylase sirtuin-1 (Homo sapiens) (UniProt Q96EB6).
T5 sequence (whole entry): T1 sequence (Q96EB6 whole entry)
The experiment in a line: Inhibition of SIRT1 in human H103 cells assessed as increase in acetylated p53 level at 5.83 uM after 72 hrs by Western blot analysis. The class given is cell-based. In outline: as §1

Assay [6] has as its target T5, NAD-dependent protein deacetylase sirtuin-1 (Homo sapiens). The experiment in a line: Inhibition of SIRT1 in human H103 cells assessed as increase in acetylated p53 level at 32 uM after 24 hrs by Western blot analysis. Format: cell-based. In outline: as §1
Assay [7] has as its target T6, NAD-dependent protein deacetylase sirtuin-3, mitochondrial (Homo sapiens) (UniProt Q9NTG7).
T6 sequence (whole entry): T3 sequence (Q9NTG7 whole entry)
In words: Inhibition of SIRT3 in human H103 cells assessed as growth inhibition after 72 hrs by MTT assay. The class given is cell-based. The procedure, abridged:
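H103 cells (ECACC) were seeded at 5 × 10^3 per well and treated for 72 h with final DMSO below 1%. Viability was read by MTT: 4 h at 37 °C in 5% CO2, formazan dissolved in DMSO, absorbance at 570 nm. Proliferation was expressed as the ratio of treated to control absorbance. Experiments were run in triplicate. GI50 was determined.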

Assay [8] relates to H103. The experiment in a line: Cell cycle arrest in human H103 cells assessed as accumulation at G1 phase after 24 hrs by RNase/7-AAD staining based flow cytometry analysis (reference value: 38.8 %). The class given is functional. The procedure, abridged: (§2)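 H103 oral squamous carcinoma cells (ECACC) were seeded at 5 × 10^5 per well, left to adhere overnight and then treated for 24 h. Cells were trypsinized, washed in PBS and fixed in ice-cold 70% ethanol for 30 min at 4 °C. They were stained with RNase plus 7-AAD in staining buffer, and DNA content was read by imaging flow cytometry at 488 nm. G1 = 2N, G2/M = 4N.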

Assay [9] deals with H103. The experiment in a line: Cell cycle arrest in human H103 cells assessed as accumulation at S phase after 24 hrs by RNase/7-AAD staining based flow cytometry analysis (reference value: 18 %). The class given is functional. In outline:
as §2
(Flow cytometry measures light scatter and fluorescence of single cells or particles in a stream.)

The test system of assay [10] is H103. In words: Cell cycle arrest in human H103 cells assessed as accumulation at G2/M phase after 24 hrs by RNase/7-AAD staining based flow cytometry analysis (reference value: 36.5 %). Format: functional. In outline: as §2
Assay [11] concerns H103. The experiment in a line: Induction of apoptosis in human H103 cells assessed as viable cells after 24 hrs by AnnexinV-FLTC/propidium iodide staining based flow cytometry (reference value: 29.4 %). The class given is functional.
For assay [12], the system named is H103. In words: Induction of apoptosis in human H103 cells assessed as early apoptotic cells after 24 hrs by AnnexinV-FLTC/propidium iodide staining based flow cytometry (reference value: 0.01 %). Format: functional.
Assay [13] has as its system H103. The experiment in a line: Induction of apoptosis in human H103 cells assessed as late apoptotic cells after 24 hrs by AnnexinV-FLTC/propidium iodide staining based flow cytometry (reference value: 1.32 %). The class given is functional.
In assay [14] the test system is H103. The experiment in a line: Induction of apoptosis in human H103 cells assessed as necrotic cells after 24 hrs by AnnexinV-FLTC/propidium iodide staining based flow cytometry (reference value: 7.49 %). Format: functional.

Calls of active or inactive are those of the source. No cut-off for these calls is given here.

For the molecule `CCOC(=O)c1ccc2[nH]c(-c3ccc(Cl)cc3)nc2c1`, the figures for the IC50 in assay [1] and in assay [2] were 33.6 µM and 30.5 µM, respectively.

For `CCOC(=O)c1ccc2[nH]c(-c3ccc4c(c3)OCO4)nc2c1`, the IC50 amounted to 7.7 µM in assay [1], 5.6 µM in [2] and 9.8 µM in assay [3]. The inhibition entry in assay [4] is “Active”. In addition, the inhibition result in assay [5] and in assay [6] was “inactive” throughout. Further, the GI50 in [7] stood at 5.83 µM. For the same molecule, the Activity with H103 [8] was 8.1%; with H103 [9], 20.3%; in the assay on H103 [10], 43.2%; with H103 [11], 90.6%; in the assay on H103 [12], 0.04%; in the assay with H103 [13] it was 7.82%. In addition, in the assay on H103 [14], the Activity came to 11.3%.

Consider `CCOC(=O)c1ccc2[nH]c(-c3ccc(C(F)(F)F)cc3)nc2c1`, for which the IC50 in assay [1], in [2] and in assay [3] was > 50 µM each time.

As to `CCOC(=O)c1ccc2[nH]c(-c3ccc(OC(F)(F)F)cc3)nc2c1`, the IC50 in assay [1], in assay [2] and in assay [3] was > 50 µM each time.

`CCOC(=O)c1ccc2[nH]c(-c3ccc(Br)cc3)nc2c1`: the IC50 in assay [1] was > 50 µM; in assay [2] it was 45.8 µM; in assay [3], > 50 µM.
